NR2E3 ag-1: agonists of human NR2E3 nuclear receptor; actives 0.35% (n = 360,000); inhibition of corepressor binding, % at 3.98 µM; AID 602229; Q9Y5X4; CHO-S Gal4-NCOR/VP16-NR2E3 two-hybrid, luciferase;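 active means inhibition above the mean of all tested compounds plus 3 SD, cut at about 70% in these data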;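 further: 0% = DMSO with NR2E3 transfected cells and 100% = cells lacking NR2E3 construct; higher means lower luciferase signal from less NR2E3 corepressor binding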
V-ATPase pH: regulators of yeast V-ATPase proton transport; S. cerevisiae, pHLuorin cytosolic pH fluorescence; response, % at 10 µM; actives 0.37% (n = 350,000); in the data active means response mostly above about 7.3%, no sharp cut-off; inactive means mostly below about 5.4%; further: actives read high
HIV Env fusion: inhibitors of HIV Env-mediated cell fusion; AID 651610; actives 1.1% (n = 360,000); HeLa-JRFL Env/CEM21 cell fusion, luciferase; inhibition, % at 12.3 µM;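 active means mean replicate inhibition score of at least 50 and every replicate individually at or above 50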;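 further: 0% = plate neutral controls and 100% = maraviroc near 300 nM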
FXN GAA850 act: frataxin GAA850 promoter activation | HEK293 lucGAA850 FXN promoter luciferase reporter, 24 h; percent of 10 µM SAHA response | activation, % at 6 µM | actives 0.56% (n = 360,000);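 active means activation above the average of all compounds screened plus 3 SD, cutoff fixed separately per campaign, cut at about 7.5% in these data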;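 further: 0% = DMSO wells and 100% = 10 µM SAHA wells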
GalR3 antag: antagonists of human GalR3. O60755. HEK293 GalR3-CNG cAMP membrane potential fluorescence; galR3 body fused to GalR1 C-terminus. inhibition, % at 3 µM. actives 0.44% (n = 360,000);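 active means inhibition above the screen-wide average plus 3 SD, cut at about 13% in these data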;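 further: forskolin and galanin both at EC90 stimulate the cells; cAMP rise reported by CNG channel membrane potential dye signal; 0% = forskolin plus galanin with DMSO and 100% = forskolin alone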
Target sequence (O60755 1-299 limits assumed): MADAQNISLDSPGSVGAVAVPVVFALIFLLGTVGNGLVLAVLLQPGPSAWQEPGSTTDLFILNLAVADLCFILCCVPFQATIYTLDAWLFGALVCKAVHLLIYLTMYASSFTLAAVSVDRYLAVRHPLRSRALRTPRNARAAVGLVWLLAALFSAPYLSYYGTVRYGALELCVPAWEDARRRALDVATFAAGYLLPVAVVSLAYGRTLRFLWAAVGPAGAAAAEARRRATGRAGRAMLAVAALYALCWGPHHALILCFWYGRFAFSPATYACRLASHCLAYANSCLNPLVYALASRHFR
NR2E3 ag-2: NR2E3 (human) agonism; actives 0.12% (n = 320,000); inhibition of corepressor binding, % at 4.78 µM; AID 2300; GST-NR2E3/biotin-RetCOR TR-FRET, 1536-well;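 active means percent inhibition above the cutoff of mean plus 3 SD of all tested compounds, set per screening campaign, cut at about 20% in these data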;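 further: 0% = DMSO wells and 100% = biotin wells as full block of FRET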
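Test system – NR2E3–RetCOR corepressor complex · Quantity – NR2E3 fusion 1.35 nM · Buffer or medium – Tris pH 7.5 · Incubation – Compound–protein incubation for 5 h at 4 °C · Technique – TR-FRET, Eu(K)-anti-GST donor, streptavidin-D2 acceptor, ex 340, em 617/671 nm · Evaluation – percent inhibition of 671/617 nm emission ratio versus biotin and DMSO controls · Plate – 1536-well format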
VATPase regulator: modulates yeast V-ATPase proton transport; response, % at 10 µM; AID 602197; shares compounds with V-ATPase pH; actives 2% (n = 980); S. cerevisiae pHLuorin cytosolic pH; in the data active means response above about 24%;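 further: plate controls were vehicle wells for no effect and positive control wells for full effect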
Active calls of the source: *; nt = no result shown; [ ] = remark or other dose. Hits are enriched below; roughly 2.2% of the tested compounds scored in any of these assays.

SMILES	NR2E3 ag-1	V-ATPase pH	HIV Env fusion	FXN GAA850 act	GalR3 antag	NR2E3 ag-2	VATPase regulator
Cc1ccc(S(=O)(=O)N[C@@H]2CC[C@@H](CC(=O)NCc3ccc(Cl)c(Cl)c3)O[C@@H]2CO)cc1	nt	nt	13[16.7 µM]	nt	nt	nt	nt
C[C@@H]1CCCCO[C@H](CN(C)C(=O)CCC(F)(F)F)[C@@H](C)CN([C@@H](C)CO)C(=O)c2cc(NC(=O)CCCCCC(=O)Nc3ccccc3N)ccc2O1	nt	nt	6[16.7 µM]	nt	nt	nt	nt
Cc1ccc(S(=O)(=O)N2CCN(C(=O)COC(=O)CCOc3cc(C)ccc3C)CC2)cc1	9	10*	23	2	-7	9	2
Cc1ccc(C(=O)OCCc2sc[n+](Cc3ccccc3)c2C)cc1	17	47*	-6	4	-4	3	2
COCC(=O)N1C[C@@H](C)[C@H](OC)CN(C)C(=O)c2cc(NC(=O)c3ccc(-c4ccccc4)cc3)ccc2OC[C@H]1C	nt	nt	4[16.7 µM]	nt	nt	nt	nt
NC(=O)[C@@H]1[C@H]2C(=O)O[C@H](c3ccccc3)[C@H](c3ccccc3)N2[C@H](c2ccc(OCCO)cc2)[C@@]12C(=O)Nc1ccccc12	nt	nt	-4[16.7 µM]	nt	nt	nt	nt
Cc1ccc(NC(=O)c2cc(C)on2)cc1	-77	6.9*	-67	4	-4	0	2
Cc1cccc(C)c1NC(=O)CNC(=O)c1ccncc1	-17	8.3*	-16	2	2	1	-2
CC(=O)c1c(C)[nH]c(C(=O)NCc2cccc(Cl)c2)c1C	-20	9.6*	-21	0	-3	0	-2
COc1ccc(S(=O)(=O)Nc2ccc3c(c2)C(=O)N([C@H](C)CO)C[C@@H](C)[C@@H](CN(C)C(=O)NC(C)C)OCCCC[C@H](C)O3)cc1	nt	nt	-8[16.7 µM]	nt	nt	nt	nt
C=C1CCN(C(CC(C)C)C(=O)OC)S(=O)(=O)c2ccccc21 (stereo not drawn)	6	0	22	0	-6	3	nt
CN(C)CCCN(C(=O)c1ccc2c(c1)CCCC2)c1nc2ccc(F)cc2s1	-23	19*	nt	0	-14	2	0
O=C(Nc1ccccc1)N[C@H]1CC[C@H](CCn2cc(-c3ccccc3F)nn2)O[C@H]1CO	nt	nt	-43[16.7 µM]	nt	nt	nt	nt
CN1C(=O)c2cc(NC(=O)c3ccc(F)cc3)ccc2OC[C@@H]2O[C@@H](CC(=O)N3CCOCC3)CC[C@H]21	nt	nt	-1[16.7 µM]	nt	nt	nt	nt
CCCn1c(=O)c2sccc2n2c(CCCC(=O)NC3CCN(Cc4ccccc4)CC3)nnc12	-11	10*	-2	1	-8	1	-1
CC=Cc1ccc2n(c1=O)C[C@@H]1[C@@H](CO)[C@H](C(=O)OC)N(CCc3ccccc3)[C@H]21 (mixture of isomers)	nt	nt	-12[16.7 µM]	nt	nt	nt	nt
COCCCNc1nc2c(-c3cccc(C)c3)nnn2c2ccccc12	-30	-89	nt	-1	nt	-3	nt
O=C(CN1CCN(c2ccccc2)CC1)N1N=CCC1c1ccccc1 (stereo not drawn)	6	24*	nt	1	-3	0	-3
CCc1[nH]nc2c1C(Cc1ccccc1)C(C#N)=C(N)O2 (stereo not drawn)	-24	4	-42	-2	1	1	nt
C/C(=N\O)C(C)(C)Nc1cccc(Br)c1	9	16*	5	-1	-4	2	4
O=C(C1=C(O)C(=O)N(CCN2CCOCC2)C1c1cccc(O)c1)c1cc2ccccc2o1 (stereo not drawn)	-30	-3	14	-1	-2	nt	nt
Cc1ccc(-n2c3c(cc(C(=O)NCCCN4CCOCC4)c2=O)C(=O)CC(C)(C)C3)cc1	-11	11*	-15	1	-2	1	0
CC(C)(C)[S@@](=O)N1Cc2cc(C(=O)N[C@H]3CCN(Cc4ccccc4)C3)nc(-c3cccc(-c4cccnc4)c3)c2[C@H]1CCO	nt	nt	9[16.7 µM]	nt	nt	nt	nt
O=c1cc(CCl)nc2sc3ccccc3n12	-1	13*	2	0	-3	-2	1
CCCC#Cc1cnc2c(c1)C(=O)N([C@@H](C)CO)C[C@@H](C)[C@H](CN(C)C(=O)NCCC)O2	nt	nt	11[16.7 µM]	nt	nt	nt	nt
SMILES	NR2E3 ag-1	V-ATPase pH	HIV Env fusion	FXN GAA850 act	GalR3 antag	NR2E3 ag-2	VATPase regulator
O=C(c1ccccc1)N1CN2CN(C(=O)c3ccccc3)CC([N+](=O)[O-])(C2)C1	-25	46*	8	1	-1	-1	-3
O=C(CCNC(=O)c1ccccc1)NNC(=O)COc1ccccc1Cl	6	8.2*	-23	-2	-4	nt	0
Cc1cc(NC(=O)CCC(=O)N(CC(=O)NC2CCCC2)Cc2ccc3c(c2)OCO3)no1	-9	9.7*	-1	3	-3	-3	-1
Cc1snc(S(=O)(=O)/C(C#N)=N/Nc2cccc(C(F)(F)F)c2)c1C#N	25	25*	nt	3	nt	3	-4
Cc1ccc(S(=O)(=O)C=CS(=O)(=O)c2ccc(C)cc2)cc1	7	20*	-9	-2	3	nt	115*
N#C/C(=C\c1ccc(N2CCOCC2)o1)c1nc2ccccc2[nH]1	-37	0	nt	1	-1	-8	nt
O=S1(=O)C=C(Sc2nnc(-c3ccccc3)o2)c2ccccc21	7	17*	nt	-16	nt	11	26*
COc1cc(CC(=O)OCC(=O)NC2CCCC2)cc(OC)c1OC	8	12*	nt	0	-7	2	-1
CC(Oc1cccc2cccnc12)C(=O)N/N=C/c1ccc2c(c1)OCO2 (stereo not drawn)	0	7.0*	-16	-1	-2	0	2
COc1ccc(-c2nn(C)c(=O)c3ccccc23)cc1NC(=O)Cn1nc(C)c2ccccc2c1=O	27	9.9*	76*	0	0	-3	0
CCc1nc2ccccc2c(C(=O)OCC(=O)Nc2ccc(S(=O)(=O)N3CCOCC3)cc2)c1C	21	0	nt	-2	-2	-1	nt
COCC#Cc1cnc2c(c1)C(=O)N([C@H](C)CO)C[C@@H](C)[C@H](CN(C)C(=O)C1CCC1)O2	nt	nt	2[16.7 µM]	nt	nt	nt	nt
Cc1cc(C)cc(NS(=O)(=O)c2ccc3oc(=O)ccc3c2)c1	12	14*	-24	-1	-1	2	3
Nc1nnc(SCCCC(=O)c2ccc(F)cc2)s1	-11	0	nt	1	-1	-1	-4
C[C@H](CO)N1C[C@H](C)[C@H](CN(C)C(=O)c2ccc(F)cc2)Oc2cc(-c3cccc(C#N)c3)ccc2S1(=O)=O	nt	nt	-5[16.7 µM]	nt	nt	nt	nt
COc1ccnc(Oc2ccc(C)cc2)c1C#N	-39	2	-36	3	-2	1	nt
CC1CC(C)CN(C(=O)CN2C(=O)NC3(CCCCCC3)C2=O)C1 (stereo not drawn)	19	12*	-75	-1	-8	nt	3
O=C(c1cc(COc2cccc(C(F)(F)F)c2)on1)N1CCCC1	-63	-1	-19	2	-6	nt	nt
C[C@@H]1CN([C@@H](C)CO)C(=O)c2cc(NS(=O)(=O)c3ccccc3)ccc2O[C@@H](C)CCCCO[C@@H]1CN(C)C(=O)CCCN(C)C	nt	nt	14[16.7 µM]	nt	nt	nt	nt
Cc1cccc(S(=O)(=O)N(C)C[C@H]2OCc3cn(nn3)CCCC(=O)N([C@H](C)CO)C[C@@H]2C)c1	-36	4.9*	-41	0	-3	nt	1
C[C@@H]1CCCCO[C@H](CN(C)CC2CCCCC2)[C@H](C)CN([C@@H](C)CO)C(=O)c2cc(NS(=O)(=O)c3ccc(Cl)cc3)ccc2O1	nt	nt	5[16.7 µM]	nt	nt	nt	nt

From PubChem
